APJ ag: agonists of human apelin receptor APJ, primary screen, CHO-K1 cells, PathHunter beta-arrestin, luminescence | P35414 | 0% DMSO wells, 100% apelin | activation, % at 20 µM | actives 0.11% (n = 330,000);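 active = activation more than six SD over the plate average, tested at 20 µM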;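 also: 0% = DMSO alone and 100% = apelin-13 at 10 nM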
Target sequence (P35414 whole entry, looked up): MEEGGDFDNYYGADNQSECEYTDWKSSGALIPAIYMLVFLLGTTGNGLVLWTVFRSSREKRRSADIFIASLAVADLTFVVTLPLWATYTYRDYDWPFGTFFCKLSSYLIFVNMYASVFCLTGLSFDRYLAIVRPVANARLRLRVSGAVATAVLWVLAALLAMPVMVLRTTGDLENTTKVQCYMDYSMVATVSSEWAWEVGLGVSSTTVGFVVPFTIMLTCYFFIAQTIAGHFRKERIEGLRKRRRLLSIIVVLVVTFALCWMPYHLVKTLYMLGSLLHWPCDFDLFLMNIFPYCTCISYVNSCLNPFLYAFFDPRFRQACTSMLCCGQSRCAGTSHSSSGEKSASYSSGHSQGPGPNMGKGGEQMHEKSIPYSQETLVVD
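Incubation: overnight seeding, 90 min compound at 25 °C, 1 h detection; test system: PathHunter CHO-K1 APJ (AGTRL-1) beta-arrestin reporter cells; amount: 1000 cells/well; doses: one dose, 20 µM compound, 1% DMSO; measured by: beta-gal luminescence; measure: agonist-driven arrestin binding to APJ; benchmarks: negative DMSO alone, positive Apelin-13 at 10 nM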
CCR6 antag: CCR6 receptor antagonists, primary screen, cell-based, CHO-K1, luminescence, beta-arrestin, uHTS | AID 493098, 2011 | inhibition, % at 20 µM | CHO-K1 CCR6 PathHunter beta-arrestin, CCL20-stimulated | actives 0.49% (n = 340,000);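 active = compounds whose inhibition of the agonist-driven luminescence signal at 20 µM reaches about 50%, limit read from the data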;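 also: cells stimulated with CCL20 at 14 nM final; plate controls were DMSO with CCL20 for no effect and DMSO without agonist for full effect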
APJ antag: antagonists of human apelin receptor APJ, primary screen, CHO-K1 cells, beta-arrestin complementation, luminescence | actives 0.32% (n = 330,000) | inhibition, % at 20 µM | AID 2521, 2010 | P35414;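 active = inhibition above about 40% at 20 µM, limit read from the data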;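 also: cells challenged with 10 nM apelin-13 agonist together with compound; plate controls were apelin-13 plus DMSO wells for no effect and DMSO wells lacking apelin-13 for full effect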
EBI2 block: EBI2 receptor antagonists, beta-arrestin recruitment, primary screen, cell-based, luminescence, 7a,25-OHC stimulation, uHTS; G-protein coupled receptor 183 (Homo sapiens), P32249; 7a,25-OHC stimulated; inhibition, % at 5 µM; actives 0.81% (n = 360,000); in the data active = inhibition above about 38%;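 also: enzyme fragment complementation signal reports receptor beta-arrestin coupling in cells; 0% = agonist plus DMSO wells and 100% = wells without agonist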
CXCR6 inh: CXCR6 receptor inhibitors, primary screen, cell-based, beta-arrestin, luminescence, CHO-K1 PathHunter, 1536-well. C-X-C chemokine receptor type 6 (Homo sapiens), O00574. inhibition, % at 20 µM. actives 0.36% (n = 360,000); in the data active = inhibition above about 34%, passing the limit was not always enough;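 also: antagonist mode with CXCL16 agonist at 10 nM final; 0% = 10 nM CXCL16 with DMSO and 100% = unstimulated wells without agonist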
Target sequence (O00574 whole entry, looked up): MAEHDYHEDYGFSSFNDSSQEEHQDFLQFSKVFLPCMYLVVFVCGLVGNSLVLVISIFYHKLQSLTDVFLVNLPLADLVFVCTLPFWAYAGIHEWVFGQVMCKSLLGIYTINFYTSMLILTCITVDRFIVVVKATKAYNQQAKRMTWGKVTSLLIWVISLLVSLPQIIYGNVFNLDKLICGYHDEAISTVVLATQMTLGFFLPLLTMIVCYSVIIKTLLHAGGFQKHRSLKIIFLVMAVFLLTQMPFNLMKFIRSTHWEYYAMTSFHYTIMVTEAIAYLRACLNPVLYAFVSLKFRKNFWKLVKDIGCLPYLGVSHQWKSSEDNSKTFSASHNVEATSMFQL
EBI2 antag conf: EBI2 antagonist hit retest, beta-arrestin, confirmation, cell-based, single concentration, luminescence, 7a,25-OHC stimulation. shares compounds with EBI2 block. 7a,25-OHC antagonism. inhibition, % at 5 µM. actives 29% (n = 2,400);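 active = inhibition of at least 50%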
EBI2 agonist: EBI2 agonist activity of antagonist hits, confirmation, counter-screen for EBI2 antagonist project, cell-based, single concentration, agonist mode, luminescence; shares compounds with EBI2 block; EBI2-expressing cells, 60 min; 0% vehicle, 100% 7α,25-dihydroxycholesterol control; activation, % at 5 µM; 2,400 tested, under 10 active;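 active = activation of at least 50%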
bGal cs: E. coli beta-galactosidase enzyme inhibition, confirmation, counter-screen for EBI2 antagonist project, biochemical, luminescence, single concentration. shares compounds with EBI2 block. purified beta-galactosidase, luminescent Galacton Star, 15 min. inhibition, % at 5 µM. actives 1% (n = 2,400);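 active = replicate-average signal at least 3 plate SD below neutral wells, shown as high inhibition, flagging enzyme-inhibiting false positives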;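 also: 0% = DMSO wells with enzyme and 100% = wells lacking enzyme; higher means stronger loss of beta-gal luminescence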
Active calls of the source: *; . = no result shown. The list is not random: actives were taken first. Their share in the collection is about 1.5%.

SMILES	APJ ag	CCR6 antag	APJ antag	EBI2 block	CXCR6 inh	EBI2 antag conf	EBI2 agonist	bGal cs
Cc1ccc(-c2csc(NC(=O)C3=COCCO3)n2)cc1	-0.6	-7.8	15.7	-0.4	0.0	.	.	.
CC(=O)c1ccc(OCC(=O)N2CCN(S(=O)(=O)c3ccc(C)cc3C)CC2)cc1	-1.0	-15.9	-7.4	65.2*	-3.5	28.6	-0.2	9.3
COn1c(-c2ccccc2)nc2c1CCc1c-2no[n+]1[O-]	0.9	2.1	1.1	-7.7	4.7	.	.	.
Cc1ccc(NS(=O)(=O)c2ccc(NC(=O)CN(c3cc([N+](=O)[O-])ccc3C)S(C)(=O)=O)cc2)c(C)c1	1.8	17.6	-11.4	75.2*	5.4	22.4	-1.7	-2.2
O=C(/C=C/c1ccc(Cl)cc1)N1CCN(Cc2ccccc2)CC1	0.0	-0.7	-3.0	96.7*	-0.5	88.6*	2.5	0.0
N#C/C(=C/c1ccc(-c2ccccc2)o1)c1nc(-c2cccs2)cs1	.	16.6	.	12.5	11.9	.	.	.
O=C1S/C(=C\c2ccc(O)c([N+](=O)[O-])c2)C(=O)N1c1ccccc1Cl	-4.2	30.3	32.8	3.9	38.0	.	.	.
CCOc1ccc(NC(=S)Nc2ccc(C)c([N+](=O)[O-])c2)cc1	-3.8	-2.0	5.7	64.8*	0.0	65.8*	1.4	8.4
Cc1cccc(S(=O)(=O)NC(=O)C2(C)CCN2C(=O)c2cccc(F)c2)c1 (stereo not given)	.	.	.	-8.2	-5.0	.	.	.
C[C@H](NC(=O)c1ccc(C(C)(C)C)cc1)C(=O)N1CCN(C/C=C/c2ccccc2)CC1	-2.7	21.3	-6.7	72.1*	7.8	53.8*	-0.3	-13.5
N#Cc1ccc(COC(=O)CN2C(=O)NC3(CCCC3)C2=O)cc1	-8.5	16.1	-37.8	3.2	-3.8	.	.	.
CCOC(=O)N1CCN(C(=O)c2cc(-c3ccc(F)cc3)[nH]c2C)CC1	-1.9	1.7	-1.4	89.0*	3.1	85.6*	-0.9	-11.9
O=C(COC(=O)c1ccc(Cl)c([N+](=O)[O-])c1)NC1CCCC1	-3.7	1.0	18.6	-6.3	-5.9	.	.	.
CCOC(=O)CCC(NC(=O)c1ccc(Nc2nc3ccccc3nc2C(=O)OCC)cc1)C(=O)OCC (stereo not given)	.	2.7	.	-0.1	2.0	.	.	.
COc1ccc(-c2nc(N)ncc2Oc2ccccc2Br)c(O)c1	-0.4	9.7	-3.4	61.8*	-1.1	23.4	0.4	4.1
CCCCC1=CC2=CC(=O)C(C)(OC(=O)CC)C(=O)C2=CN1Cc1ccccc1 (stereo not given)	17.1	-9.8	-26.1	-9.6	-11.2	.	.	.
CC(=O)Nc1cc(-c2ccc(N(C)C)cc2)cn2c(-c3ccc(F)cc3)cnc12	.	.	.	53.8*	-4.3	53.6*	0.2	4.9
O=C(/C=C/c1ccc(Cl)cc1)N1CCN(c2c(Cl)cccc2[N+](=O)[O-])CC1	-5.5	15.1	2.5	97.9*	10.0	90.7*	0.9	3.1
C=CCN1CCN(C(=O)c2ccc(-c3ccccc3)cc2)CC1	-1.5	5.4	-10.6	77.0*	-5.4	44.7	-0.2	2.8
CN1CCN(C(=O)/C=C/c2cccc(Cl)c2)CC1	25.6	18.8	3.8	45.9*	-2.3	9.8	-0.8	-5.2
O=c1c2ccccc2n2c(-c3ccc(C(F)(F)F)cc3)nnc2n1Cc1ccccc1	2.1	19.1	-7.3	47.4*	19.1	22.2	-1.2	-10.5
O=C(NCCc1ccccc1)c1oc2ccccc2c1COc1ccccc1	.	22.7	.	45.2*	12.3	33.4	2.4	-3.6
O=C(c1cc2cc(Br)ccc2o1)N1CCOCC1	-4.5	12.9	16.2	26.3	-4.0	.	.	.
CC(C)c1ccc(NC(=O)C2(C)Cc3c(-c4ccccc4)ccnc3O2)cc1 (stereo not given)	.	.	.	1.8	14.0	.	.	.
CCn1ncc(S(=O)(=O)Nc2cccnc2)c1C	5.7	4.4	-19.4	-15.8	-5.7	.	.	.
SMILES	APJ ag	CCR6 antag	APJ antag	EBI2 block	CXCR6 inh	EBI2 antag conf	EBI2 agonist	bGal cs
CCOC(=O)[C@]12CCC=C1N(Cc1ccc3c(c1)OCO3)C(=O)[C@H](CC(=O)N1CCC(c3ccccc3)CC1)C2	.	.	.	10.1	14.8	.	.	.
COc1ccc2cc(C(=O)N3CCN(c4ccccc4OC)CC3)[nH]c2c1	-3.7	-9.6	10.3	74.5*	-13.2	48.9	1.8	3.7
O=C(OCC(=O)c1ccccc1Br)c1ccccn1	-5.4	-5.2	2.2	-20.2	1.5	.	.	.
O=C(COc1ccc2ccccc2c1)N1CCN(C(=O)c2ccco2)CC1	-3.4	8.1	-0.7	72.5*	-11.8	49.7	-0.8	-6.3
COc1ccc(C2CCCN2C(=O)Nc2ccc(Cl)cc2)cc1OC (stereo not given)	-2.0	11.2	0.4	59.0*	-6.4	48.5	0.7	6.2
CCNC(=S)Nc1ccc(OCC)cc1	-2.0	-2.2	8.9	-9.1	-8.2	.	.	.
COc1ccc(/C=C2/SC(=S)N(NS(=O)(=O)c3ccccc3)C2=O)cc1	1.7	12.0	12.9	3.4	4.9	.	.	.
COc1ccc(OCC(=O)N2CCC3(CC2)CC(=O)c2ccccc2O3)cc1	-3.1	6.5	-44.7	77.4*	4.9	60.7*	1.5	6.3
Cc1cc(C(=O)N/N=C/c2c(C)nn(-c3ccccc3)c2C)n[nH]1	-5.1	3.1	-1.7	-4.6	-7.0	.	.	.
O=C(c1ccco1)N1CCN(C(=O)c2cc3c(s2)-c2ccccc2OC3)CC1	-1.1	19.2	21.4	69.6*	2.4	62.1*	1.0	-1.1
N#Cc1nc(COc2ccc(F)cc2)oc1N1CCC(Cc2ccccc2)CC1	-3.4	11.3	14.1	60.1*	10.1	14.3	-0.1	0.3
O=C(NC1CCCC1)C(c1ccc(F)cc1)N1CCC(O)(c2ccc(Cl)cc2)CC1 (stereo not given)	.	.	.	2.0	.	.	.	.
COc1cc2nc(CN3CCN(S(=O)(=O)c4cc(C)ccc4C)CC3)[nH]c(=O)c2cc1OC	-2.8	13.7	10.2	59.7*	3.1	36.7	1.6	1.4
CCCCNc1c(-c2cccnc2)nc2nc(C)cc(C)n12	.	.	.	8.5	2.1	.	.	.
c1cc(-c2cc3c(o2)CCCC3OCCN2CCOCC2)cs1 (stereo not given)	.	.	.	-4.0	2.0	.	.	.
COc1ccc(C(=O)/C=C/c2ccc(OC3CSC3)cc2)cc1OC	-0.2	17.4	3.5	20.5	4.0	.	.	.
CCCCCCCCCC1NC(C(=O)O)Cc2c1[nH]c1ccccc21 (stereo not given)	.	.	.	-4.3	0.2	.	.	.
